According to ChEMBL document CHEMBL1128338, “Synthesis and activity of some antimalarial bisquinolines” (J Med Chem, 1995):

Experiments:
[1] = Resistance index as the ratio of IC50 value against FAC8 to that of D10 strains.; assay type: functional
How it was run: (§1)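 Ratio of IC50 against the CQ-resistant strain (FAC8 or K1) to IC50 against CQ-sensitive D10. IC50s from 4-day growth assays at c. 1% parasitemia, 2% hematocrit, daily drug-medium replacement, duplicate growth curves.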

Plasmodium falciparum [2] = test: In vitro inhibition chloroquine-resistant Plasmodium falciparum K1; assay type: functional, organism-based
How it was run: (§2)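 P. falciparum blood-stage cultures plated at c. 1% parasitemia, 2% hematocrit, exposed to a range of drug concentrations (compounds from 30 mM DMSO stocks; final DMSO <0.1%). Incubated 4 days with daily replacement of drug-containing medium. Growth curves run in duplicate; IC50 taken as concentration giving 50% growth inhibition.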

Plasmodium falciparum [3] = test: In vitro inhibition of chloroquine-resistant Plasmodium falciparum FAC8; assay type: functional, organism-based; how it was run: as §2
[4] = Resistance index as the ratio of IC50 value against K1 to that of D10 strains.; assay type: functional; how it was run: as §1
Plasmodium falciparum [5] = test: In vitro inhibition of chloroquine-sensitive Plasmodium falciparum D-10; assay type: functional, organism-based; how it was run: as §2

SMILES	Resistance index [1]	IC50 (Plasmodium falciparum [2]) [nM]	IC50 (Plasmodium falciparum [3]) [nM]	Resistance index [4]	IC50 (Plasmodium falciparum [5]) [nM]
CCN(CC)CCCC(C)Nc1ccnc2ccc(NC(=O)CCCCCCC(=O)Nc3ccc4nccc(NC(C)CCCN(CC)CC)c4c3)cc12 (stereo not given)	1	7400	5200	1.5	5000
CCN(CC)CCCC(C)Nc1ccnc2c(NC(=O)CCCCC(=O)Nc3cccc4c(NC(C)CCCN(CC)CC)ccnc34)cccc12 (stereo not given)	0.9	230	120	1.8	130
CCN(CC)CCCC(C)Nc1ccnc2ccc(NC(=O)C(=O)Nc3ccc4nccc(NC(C)CCCN(CC)CC)c4c3)cc12 (stereo not given)	0.7	2200	1800	0.8	2600
CCN(CC)CCCC(C)Nc1ccnc2c(NC(=O)CCCCCCCCC(=O)Nc3cccc4c(NC(C)CCCN(CC)CC)ccnc34)cccc12 (stereo not given)	1.2	290	310	1.1	260
CCN(CC)CCCC(C)Nc1ccnc2c(NC(=O)CCCCCCC(=O)Nc3cccc4c(NC(C)CCCN(CC)CC)ccnc34)cccc12 (stereo not given)	0.9	600	350	1.6	380
CCN(CC)CCCC(C)Nc1ccnc2c(NC(=O)CCC(=O)Nc3cccc4c(NC(C)CCCN(CC)CC)ccnc34)cccc12 (stereo not given)	2.2	2500	1200	5	500
CCN(CC)CCCC(C)Nc1ccnc2ccc(NC(=O)CCCCCCCCC(=O)Nc3ccc4nccc(NC(C)CCCN(CC)CC)c4c3)cc12 (stereo not given)	0.7	8400	3800	1.5	5700
CCN(CC)CCCC(C)Nc1ccnc2c(NC(=O)C(=O)Nc3cccc4c(NC(C)CCCN(CC)CC)ccnc34)cccc12 (stereo not given)	1.4	2300	1900	1.7	1300
CCN(CC)CCCC(C)Nc1ccnc2ccc(NC(=O)CCCCC(=O)Nc3ccc4nccc(NC(C)CCCN(CC)CC)c4c3)cc12 (stereo not given)	1.1	15900	10300	1.7	9600
